Data as given in ChEMBL document CHEMBL1250432, “Pteridine-sulfonamide conjugates as dual inhibitors of carbonic anhydrases and dihydrofolate reductase with potential antitumor activity” (Bioorg Med Chem, 2010).
Activity calls are given as the source filed them. The calls are words filed in the database; no cut-off is given here.

Tests used:
Dihydrofolate reductase = Dihydrofolate reductase (Lactobacillus casei, UniProt P00381); assay: Inhibition of Lactobacillus casei DHFR by spectrophotometric analysis; set-up: species or system Lacticaseibacillus casei
Dihydrofolate reductase, sequence (P00381 whole entry): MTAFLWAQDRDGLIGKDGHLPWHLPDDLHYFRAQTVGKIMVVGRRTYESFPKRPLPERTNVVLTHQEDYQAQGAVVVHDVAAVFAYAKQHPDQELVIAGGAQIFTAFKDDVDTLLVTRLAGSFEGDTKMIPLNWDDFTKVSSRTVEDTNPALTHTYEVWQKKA

Carbonic anhydrase 9 = Carbonic anhydrase 9 (Homo sapiens, UniProt Q16790); assay: Inhibition of human recombinant carbonic anhydrase 9 after 15 mins by stopped flow CO2 hydration assay
PC-3 = assay: Antiproliferative activity against human PC3 cells after 72 hrs by MTT assay; assay type: functional, cell-based; conditions: PC-3, 72 h
Outline: (§1)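 A549 (ATCC) and PC3 cells kept in RPMI-1640 with 10% heat-inactivated FBS, 2 mM glutamine and 1 mM sodium pyruvate at 37 °C in humidified 5% CO2. Seeded at about 5000 cells/well and exposed continuously for 72 h to a range of inhibitor concentrations, with MTX as control. Viability read by MTT assay; IC50 reported.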

[1] = biological target: Dihydrofolate reductase (Lactobacillus casei) (UniProt P00381); assay: Inhibition of Lactobacillus casei DHFR at 0.5 mM by spectrophotometric analysis; conditions: Lacticaseibacillus casei
Dihydrofolate reductase (Lactobacillus casei), sequence (P00381 whole entry): as above
Outline: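 L. casei DHFR activity followed spectrophotometrically as the fall in absorbance at 340 nm from NADPH oxidation, with and without inhibitor, at 30 °C. Inhibitor tested at 0.5 mM, the highest concentration used.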

A549 = assay: Antiproliferative activity against human A549 cells after 72 hrs by MTT assay; assay type: functional, cell-based; conditions: A549, 72 h; outline: as §1

Compound | IC50 (Dihydrofolate reductase) | Ki (Carbonic anhydrase 9) | IC50 (PC-3) | inhibition [1] | IC50 (A549)
CN(Cc1cnc2nc(N)nc(N)c2n1)c1ccc(C(=O)NCCc2ccc(S(N)(=O)=O)cc2)cc1 | 1.8 µM | 0.0037 µM | 500 µM | – | –
Nc1nc(N)c2nc(CNCCc3ccc(S(N)(=O)=O)cc3)cnc2n1 | – | – | 300 µM | inactive | –
CN(Cc1cnc2nc(N)nc(N)c2n1)c1ccc(C(=O)N[C@@H](CCC(=O)O)C(=O)O)cc1 [METHOTREXATE] | – | – | 0.001 µM | – | 0.005 µM
Nc1nc(N)c2nc(CNc3ccc(C(=O)NCCc4ccc(S(N)(=O)=O)cc4)cc3)cnc2n1 | 20 µM | 0.0025 µM | 400 µM | – | 2000 µM
Nc1nc(N)c2nc(CNc3ccc(S(N)(=O)=O)cc3)cnc2n1 | 2.5 µM | 0.0021 µM | 550 µM | – | –

Second part, the compound after the results:

IC50 (Dihydrofolate reductase) | Ki (Carbonic anhydrase 9) | IC50 (PC-3) | inhibition [1] | IC50 (A549) | Compound
1.3 µM | > 1 µM | 500 µM | – | – | Nc1nc(N)c2nc(CNc3ccc(C(=O)NCCc4ccc(S(=O)(=O)O)cc4)cc3)cnc2n1
2 µM | > 1 µM | 500 µM | – | – | Nc1nc(N)c2nc(CNc3ccc(S(=O)(=O)O)cc3)cnc2n1
– | > 1 µM | 460 µM | inactive | – | Nc1nc(N)c2nc(CNCCc3ccc(S(=O)(=O)O)cc3)cnc2n1
